From PubChem
Runt-CBFb FRET: blocks binding of human RUNX1 Runt domain to CBFb; Q01196+Q13951; Cerulean-Runt/Venus-CBFb FRET ratio 530/480, 1 h; inhibition, % at 20 µM; 220,000 tested, 0.46% active; AID 1496;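 active means inhibition over about 50% at 20 µM in the single-dose screen, limit read from the data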;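 further: 0% = DMSO wells and 100% = excess unlabeled CBFb competitor control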
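test system = Cerulean-Runt domain fusion protein, energy donor | probe or stimulus = Venus-CBFb binding partner, 100 nM | incubation = two 1 h room-temperature incubations shielded from light | detection = fluorescence energy transfer, 422 nm excitation, 530/480 nm emission | measure = loss of energy transfer signal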
MEX-5 binding: C. elegans MEX-5 TCR-2 RNA binding activity; MEX-5/FITC-TCR2 RNA binding, fluorescence polarization; active compounds read low; activity score (negative = inhibition of binding), % at 10 µM; 300,000 tested, 0.38% active; AID 1832;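 active means inhibition past about -25% in most replicates, and total fluorescence under double the plate's negative control median, limit read from the data; inconclusive means replicates evenly split on the limit, or fluorescence at least double controls; inactive means too little inhibition in most replicates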;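 further: 0% = DMSO and -100% = 5 µM competing unlabeled TCR2 RNA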
Runt-SMMHC FRET: blocks binding of human RUNX1 Runt domain to CBFb-SMMHC; Q01196+Q13951; Cerulean-Runt/Venus-CBFb-SMMHC FRET ratio 530/480, 1 h; inhibition, % at 20 µM; 220,000 tested, 0.74% active;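 active means mean inhibition across duplicate retests at 20 µM reaching about 50%, limit read from the data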;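 further: 0% = DMSO wells and 100% = wells with excess untagged CBFb-SMMHC; inhibitors lower the FRET ratio by blocking Runt binding to CBFb-SMMHC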
RanGTP-Impb inh: disruptors of Ran-importin-beta complex formation – biochemical, FRET, CFP-Ran, YFP-importin-beta, homogeneous, primary screen; cell-free CFP-Ran/YFP-importin-beta FRET ratio; inhibition, % (no concentration beside the values); 300,000 tested, 1.1% active; AID 2216;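 active means more than half of the replicate wells show a fall in the fluorescence ratio signal beyond about 16%, limit read from the data, passing the limit was not always enough; inconclusive means exactly half of the replicate wells pass the set limit; inactive means fewer than half of replicates pass the limit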;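 further: 0% = DMSO wells and 100% = Ran loaded with GDP instead of GTP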
EBV gp42 block: EBV gp42 inhibition. Fluorescence polarization binding assay, mP read-out. AID 1085. inhibition, % (tested at 21.74 µM). 220,000 tested, 0.42% active
PKD1 kinase inh: inhibitors of human PKD1 kinase. PKD1 kinase fluorescence polarization assay. Q15139. inhibition, % (no concentration beside the values). AID 797. 200,000 tested, 0.056% active
Target sequence (Q15139 whole entry, looked up): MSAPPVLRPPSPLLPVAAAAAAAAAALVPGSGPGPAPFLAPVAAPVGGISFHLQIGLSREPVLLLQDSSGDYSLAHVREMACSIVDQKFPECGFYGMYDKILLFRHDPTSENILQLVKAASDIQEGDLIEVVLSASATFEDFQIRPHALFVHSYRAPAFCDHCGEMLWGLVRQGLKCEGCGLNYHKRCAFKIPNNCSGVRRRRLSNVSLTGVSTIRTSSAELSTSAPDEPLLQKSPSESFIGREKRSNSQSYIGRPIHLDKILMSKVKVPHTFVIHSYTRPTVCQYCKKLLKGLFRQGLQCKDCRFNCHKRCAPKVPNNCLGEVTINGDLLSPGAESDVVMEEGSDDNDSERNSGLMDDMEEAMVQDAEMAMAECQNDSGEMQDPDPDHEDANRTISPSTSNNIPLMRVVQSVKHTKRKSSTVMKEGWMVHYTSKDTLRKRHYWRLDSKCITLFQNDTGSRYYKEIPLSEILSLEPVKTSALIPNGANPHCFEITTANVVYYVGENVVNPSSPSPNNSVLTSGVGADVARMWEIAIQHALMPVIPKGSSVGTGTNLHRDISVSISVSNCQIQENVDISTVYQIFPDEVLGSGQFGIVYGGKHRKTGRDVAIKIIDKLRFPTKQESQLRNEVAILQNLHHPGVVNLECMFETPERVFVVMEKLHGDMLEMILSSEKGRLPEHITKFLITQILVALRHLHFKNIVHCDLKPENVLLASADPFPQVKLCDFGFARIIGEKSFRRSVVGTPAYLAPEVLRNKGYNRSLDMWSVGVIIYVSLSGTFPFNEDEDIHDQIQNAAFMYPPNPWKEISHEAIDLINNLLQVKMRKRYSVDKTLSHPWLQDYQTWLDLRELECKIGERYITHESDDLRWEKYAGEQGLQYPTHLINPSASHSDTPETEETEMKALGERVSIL
An asterisk follows results filed as active; ? = inconclusive; / = no result shown. This is a sample that favours compounds with a hit; in the whole collection about 2% have one here. Unless noted, no stated cut-off is given here; in the data, active means inhibition above about 50%; inactive means the rest.

SMILES | Runt-CBFb FRET | MEX-5 binding | Runt-SMMHC FRET | RanGTP-Impb inh | EBV gp42 block | PKD1 kinase inh
OCc1ccccc1OCCCOc1cccc2cccnc12 | / | -2 | / | -3 | / | /
O=C(NCCCNC(=O)C(F)(F)C(F)F)C(F)(F)C(F)F | -1 | 1 | 3 | 29* | -6 | -14
O=S(=O)(c1cccc(Cl)c1Cl)N1CCN(C(=S)NCCCN2CCOCC2)CC1 | -1 | 1 | 2 | 25* | -13 | 1
CN1C(C(=O)NCc2ccco2)=CC(c2ccc(F)cc2)=NS1(=O)=O | / | -2 | / | 2 | / | /
O=C1c2ccncc2C(=O)N1Cc1cccc(Cl)c1 | -3 | 2 | -1 | 3 | 7 | 9
CCCCn1c(O)c(/C=C2\C=Nc3ccccc32)c(=O)[nH]c1=O | / | -31* | / | -4 | / | /
Cc1ccc(N=Cc2c(O)c3ccccc3oc2=O)cc1F | / | 0 | / | 6 | / | /
CCN(CC)c1ccc(/C=C(/C#N)C(=O)NCc2ccccc2)o1 | -26 | 4 | -19 | 55* | -353 | -19
Cc1ccn2c(=O)nc(SCC(=O)Nc3cc(C)on3)nc2c1 | / | -26* | / | 9 | / | /
CCOC(=O)c1c(NC(=O)c2cccs2)sc2c1CCN(C(=O)OCC)C2 | -2 | 0 | 1 | -3 | -16 | -5
Cc1cc(Cl)ccc1NC(=S)NCc1ccc(F)cc1 | / | 4 | / | -2 | / | /
Cn1c(NNC(=O)c2ccc(C(C)(C)C)cc2)cc(=O)n(C)c1=O | 41 | 0 | 77* | 7 | 8 | -1
COc1ccc(Cn2c(O)c(C=Nc3ccc(O)cc3)c3ccccc3c2=O)cc1 | -175 | -8 | 9 | 30* | 14 | -10
Cc1cccc(S(=O)(=O)c2c(N)n(/N=C/c3ccccc3)c3nc4ccccc4nc23)c1 | 1 | 2 | 2 | 1 | -1 | -15
Nc1nonc1-n1nnc(C(=O)N/N=C/c2cccc(Cl)c2)c1CSc1ccc(Cl)cc1 | / | -1 | -2 | 1 | 3 | 5
CC(=O)c1cccc(S(=O)(=O)N2CCC(C(=O)O)(c3ccccc3)CC2)c1 | / | -1 | / | -1 | / | /
CCN1C(=O)/C(=C2/C=Cc3ccccc3N2C)OC1=S | 4 | -28* | 2 | -3 | -54 | 2
CCOC(=O)CN1NC2(CCC(C)CC2)NC1=S (stereo not drawn) | 48 | 0 | 25 | 0 | -9 | -3
CCN1CCc2c(sc(NC(=S)NC(=O)c3ccccc3)c2C#N)C1 | 12 | 1 | -14 | 141* | -27 | -12
COc1ccc(C(=O)CSc2nc3ncccc3[nH]2)cc1OC | 2 | -2 | -1 | 0 | -19 | /
Cc1cccn2c(=O)c(/C=C(\C#N)C(N)=O)c(N3CCN(Cc4ccc5c(c4)OCO5)CC3)nc12 | 122* | -1 | / | 8 | -11 | -3
CN1CCc2nc(NC(=O)COc3ccc(C#N)cc3)sc2C1 | 36 | -1 | 59* | 23* | -15 | 0
O=c1ccc2cc3c4c(c2o1)CCCN4CCC3 | 5 | ? | 4 | 92* | 129* | 8
COc1cccc(/C=N/N2CCOCC2)c1O | 3 | 1 | -1 | -6 | 6 | -2
CC(=O)c1ccc(-c2ccc(/C=C(/Sc3n[nH]c(C)n3)C(=O)O)o2)cc1 | -6 | -35* | -92 | 6 | -21 | /
SMILES | Runt-CBFb FRET | MEX-5 binding | Runt-SMMHC FRET | RanGTP-Impb inh | EBV gp42 block | PKD1 kinase inh
CCN(c1ccccc1)S(=O)(=O)c1cccc(C(=O)N(C)CCOc2ccccc2)c1 | / | 0 | / | -5 | / | /
Cc1ccc(N2C(=O)[C@@H]3[C@H](C2=O)C2c4ccccc4C=CN2[C@@H]3C(=O)c2ccco2)cc1 (stereo partly drawn) | -7 | / | -71 | / | 54* | 5
CC(=O)N(C)c1ccc(N=Nc2c(C)[nH]n(-c3ccccc3)c2=O)cc1 | / | -2 | / | -3 | / | /
Cc1nc2ccccc2c2oc(C(=O)Nc3ccc(C(C)C)cc3)cc12 | -5 | 1 | -6 | -2 | -12 | 2
O=C(NCc1nnc(SCC(=O)N2CCN(c3ccccc3)CC2)o1)c1ccc(F)cc1 | / | -1 | / | 0 | / | /
Cn1c2ccccc2c(=O)c2ccc(C#Cc3ccccn3)cc21 | / | -6 | / | 97* | / | /
O=CN1c2ccccc2CSc2ccccc21 | / | -8 | / | 2 | / | /
COc1cccc(NC(=O)COC(=O)C2C3CC4OC(=O)C2C4C3)c1 (stereo not drawn) | / | 1 | / | 5 | / | /
Cc1c(Cl)c(=O)oc2cc(OC(C)C)ccc12 | -1 | 1 | 1 | 3 | -22 | 0
CCn1nc(NC(=O)C(C)C)c2cc3cccc(C)c3nc21 | / | -1 | / | 48* | / | /
CCC(=O)Nc1cccc2c1C(=O)N(C)C2=O | -4 | 1 | 0 | -1 | -4 | -12
Cc1ccc(C)n1-c1ccc(C(=O)O)cc1 | 6 | -50* | 2 | -2 | -7 | -1
O=C1CCc2cc(S(=O)(=O)Nc3ccccc3)cc3c2N1CC3 | / | -1 | / | 7 | / | /
CC[C@H]1CC2CN3CCc4c([nH]c5c([C@H]6C[C@H]7[C@H](CC)CN(C)[C@@H](Cc8c6[nH]c6ccccc86)[C@H]7C(=O)OC)c(OC)ccc45)C(C(=O)OC)(C2)C13 | / | 1 | / | -1 | / | /
CC(C)Cn1nc(NS(=O)(=O)c2ccccc2)c2cc3ccccc3nc21 | -10 | -2 | -14 | 0 | 5 | 8
Cc1ccc(OCCC(=O)NNC(=O)c2cc(C)oc2C)cc1 | / | -1 | / | / | / | /
CCOc1ccc2nc(NCCNC(=O)c3cc(OC)c(OC)c(OC)c3)c(C#N)cc2c1 | / | 0 | / | 113* | / | /
COc1cc(OC)c(NC(=O)CCCNC(=O)Cn2cnc3sc(C)c(C)c3c2=O)cc1Cl | / | 0 | / | 0 | / | /
CC(=O)Nc1ccc(N2CCc3c(C)c(C#N)c4nc5ccccc5n4c32)cc1 | 4 | -14 | 81* | 110* | 59* | -16
COc1ccc(C2=NOC(Cn3nc(C(=O)NCc4ccccc4OC)cc3-c3ccccc3)C2)cc1 (stereo not drawn) | / | 0 | / | -2 | / | /
CN(C(=O)Cn1cc(C(F)(F)F)ccc1=O)c1c(N)n(Cc2ccccc2)c(=O)[nH]c1=O | -1 | -4 | -2 | 2 | -10 | /
Cc1ccc(C(=O)/C=C/c2cn(CN3CCN(C)CC3)c3ccccc23)cc1 | 10 | -4 | -1 | 72* | -43 | -6
Cn1c(=N)c(S(=O)(=O)c2ccc(F)cc2)cc2c(=O)n3ccccc3nc21 | 63* | -1 | 80* | 5 | -27 | -6
Cc1ccc(S(=O)(=O)C(C#N)c2nc3ccccc3nc2OCCO)cc1 (stereo not drawn) | -2 | -1 | -3 | 26* | -2 | -4
Cc1cccc2cc3c(NC(=O)C(C)(C)C)nn(CC(C)C)c3nc12 | / | -1 | / | 80* | / | /
CCOc1cc(/C=C2\SC(=Nc3ccc(CC)cc3)NC2=O)ccc1OCC(=O)O | / | -44* | / | 6 | / | /
